Structures are written as SMILES. Active and inactive are the calls of the source. No cut-off for these calls is given here.

Series [1] has as its system Colon 26 (Mus musculus). Kind of series: Prodrug conversion in mouse Colon 26 cells assessed as death of neighboring cells at 5 uM incubated for 24 hrs followed by irradiation with diode laser light for 15 mins measured after 48 hrs by Calcein AM live cell staining assay. As to conditions: colon 26, 5 µM.
Series [2] concerns the target T1, Tubulin (Homo sapiens) (UniProt P68371+Q9H4B7+P0DPH7+P68366+Q13509+Q71U36+P04350+Q3ZCM7+P07437+P68363+Q9BQE3+Q6PEY2+Q13885+Q9BVA1+Q9BUF5). Kind of series: Inhibition of tubulin polymerization (unknown origin) at 3 uM after 1 hr by fluorescence plate reader analysis. The class given is protein-complex assay. An outline of the steps:
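Kit-based fluorescence assay: tubulin plus GTP in buffer with test agent at 3 μM final, incubated at 37 °C. Polymerization was monitored kinetically at ex 360/em 450 nm against a vehicle-only control. Inhibition was assessed after 1 h incubation, as mean ± SD of three experiments.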

Series [3] deals with Mus musculus. Kind of series: Toxicity in mouse Colon 26 cells allografted BALB/c mouse assessed as change in body weight at 2 to 4 umol/kg, ip qd for 2 days measured 30 mins post irradiation with diode laser light. The series is classed as organism-based. As to conditions: in vivo. The gist of the method:
(§1)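 Colon 26 cells (2 × 10^6 in PBS) were implanted sc in the lower back-neck of 4–6-week-old BALB/c mice. Mice were used once tumors reached 3–5 mm diameter. Doses came from DMSO stocks diluted in 1% Tween 80/5% dextrose and filtered, given as 200 μL ip daily on days 0, 1 and 2. After 1.5 h mice were anesthetized (ketamine/xylazine) and tumors irradiated at 690 nm, 200 mW/cm2 for 30 min (360 J/cm2). Tumor volume was lw2/2 by caliper, and body weight was followed. Groups had six mice; control had three.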

Series [4] concerns the target T1, Tubulin (Homo sapiens). The series can be described thus: Inhibition of tubulin polymerization (unknown origin) at 3 uM after 20 mins by fluorescence plate reader analysis. The class given is protein-complex assay.
The subject of series [5] is Colon 26. Kind of series: Antitumor activity against mouse Colon 26 cells allografted in BALB/c mouse at 2 umol/kg, ip qd for 2 days measured 30 mins post irradiation with diode laser light. The series is classed as functional, organism-based. The gist of the method: as §1
In series [6] the test system is MCF7. Kind of series: Darktoxicity against human MCF7 cells incubated for 24 hrs followed by 30 mins incubation in dark measured after 3 days by MTT assay. The series is classed as cell-based. An outline of the steps: (§2)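 MCF-7 cells were grown in α-MEM with 10% bovine growth serum, seeded at 5000/well and grown 24 h at 37 °C, 5% CO2. Compounds were diluted from 2 mM DMSO stocks into medium and incubated 24 h. Phototoxicity plates were shaken and irradiated at 690 nm, 5.6 mW/cm2 for 30 min. Dark plates were kept unlit for 30 min. After 3 days, MTT viability was read at A570 minus A650 and expressed as % of untreated.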

The test system of series [7] is Colon 26. Kind of series: Antitumor activity against mouse Colon 26 cells allografted in BALB/c mouse at 4 umol/kg, ip qd for 2 days measured 30 mins post irradiation with diode laser light. The series is classed as functional, organism-based. The gist of the method: as §1
The test system of series [8] is MCF7. Kind of series: Ratio of IC50 for darktoxicity against human MCF7 cells to IC50 for cytotoxicity against human MCF7 cells in presence of diode laser light. The class given is functional.
Series [9] relates to Colon 26 (Mus musculus). The series can be described thus: Prodrug conversion in mouse Colon 26 cells assessed as death of neighboring cells at 50 nM incubated for 24 hrs followed by irradiation with diode laser light for 15 mins measured after 48 hrs by Calcein AM live cell staining assay. As to conditions: colon 26, 0.05 µM.
Series [10] relates to MCF7. The series can be described thus: Cytotoxicity against human MCF7 cells incubated for 24 hrs followed by irradiated with diode laser light for 30 mins. The series is classed as functional, cell-based. The settings on record: MCF7, light or radiation study. The gist of the method: as §2
Series [11] has as its target T1, Tubulin (Homo sapiens). The series can be described thus: Inhibition of tubulin polymerization (unknown origin) at 3 uM after 1 hr by fluorescence plate reader analysis.
For series [12], the system named is Mus musculus. Kind of series: Biodistribution in nu/nu mouse at 24 umol/kg, ip followed by irradiation with diode laser light for 1.5 hrs measured after 10 to 30 mins by optical imaging analysis. The series is classed as ADME, organism-based. As to conditions: in vivo. An outline of the steps:
(§3)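 The FRET probe was formulated as a Tween 80 paste, extracted into 5% dextrose, filtered, and quantified by CMP absorbance. It was given at 24 μmol/kg ip. At 1.5 h the neck region was irradiated with a 690 nm diode laser at 500 mW/cm2. Mice were under 2.5% isoflurane anesthesia, and fluorescence images were taken after 0, 10, 20 and 30 min irradiation.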

Series [13] deals with Mus musculus. The series can be described thus: Biodistribution in nu/nu mouse at 24 umol/kg, ip followed by irradiation with diode laser light for 1.5 hrs by optical imaging analysis. The class given is ADME, organism-based. The settings on record: in vivo, TDE = time-dependent effect. The gist of the method:
as §3

Regarding `O=C(O)COc1ccc(-c2c3nc(c(-c4ccccc4)c4ccc(s4)c(-c4cccs4)c4nc(c(-c5ccc(OCC(=O)O)cc5)c5ccc2s5)C=C4)C=C3)cc1`, the Drug metabolism entry in series [1] is given as “Not Active”.

A word on the inhibition: it is the percentage by which the read-out fell short of the control. Broadly, the IC50 is the concentration at which inhibition is half-maximal. With `COc1ccc(/C=C\c2cc(OC)c(OC)c(OC)c2)cc1OC(=O)/C=C/N1CCC(COC(=O)COc2ccc(-c3c4nc(c(-c5ccccc5)c5ccc(s5)c(-c5ccccc5)c5nc(c(-c6ccccc6)c6ccc3s6)C=C5)C=C4)cc2)CC1`, the inhibition in series [2] was found to be 6%. In series [3], the Activity result is “Non-toxic”. Also, the inhibition entry in series [4] is “inactive”. Moreover, the outcome in series [5] and in [7] was Active. Further, the IC50 in [6] turned out to be 164 nM; in series [10], 28 nM. For the same compound, the “Ratio IC50” value in series [8] is given as 6. The Drug metabolism result in series [9] is on record as “Active”.

As for `COc1ccc(/C=C\c2cc(OC)c(OC)c(OC)c2)cc1OCCCN1CCN(C(=O)COc2ccc(-c3c4nc(c(-c5ccccc5)c5ccc(s5)c(-c5ccccc5)c5nc(c(-c6ccccc6)c6ccc3s6)C=C5)C=C4)cc2)CC1`, the inhibition in series [2] is 9%. The inhibition entry in series [4] is “inactive”. Also, the IC50 in [6] was determined as 1800 nM; in series [10], 1060 nM. Further, the “Ratio IC50” value in series [8] was 1.7.

`CC(=O)O[C@H]1C(=O)[C@@]2(C)[C@H]([C@H](OC(=O)c3ccccc3)[C@]3(O)C[C@H](OC(=O)[C@H](O)[C@@H](NC(=O)c4ccccc4)c4ccccc4)C(C)=C1C3(C)C)[C@]1(OC(C)=O)CO[C@@H]1C[C@@H]2O`: the inhibition entry in [11] is “Active”.

`COc1ccc(/C=C\c2cc(OC)c(OC)c(OC)c2)cc1O` [COMBRETASTATIN A4] displayed a concentration for half-maximal inhibition (IC50) in series [6] of 9 nM.

As for `CCN(CC)c1ccc2c(-c3ccccc3C(=O)OCN3CCN(/C=C/OC(=O)COc4ccc(-c5c6nc(c(-c7ccccc7)c7ccc(s7)c(-c7ccccc7)c7nc(c(-c8ccccc8)c8ccc5s8)C=C7)C=C6)cc4)CC3)c3ccc(=[N+](CC)CC)cc-3oc2c1.[Cl-]`, the Drug uptake result in series [12] is recorded as “Active”; in series [13], “tde”.

These data come from ChEMBL document CHEMBL2375295, “Site-specific and far-red-light-activatable prodrug of combretastatin A-4 using photo-unclick chemistry” (J Med Chem, 2013).
